Active and inactive are the calls of the source. The calls are words filed in the database; no cut-off is given here.
Tests used:
CCRF-CEM [1] = test: Ratio of IC50 for human vinblastine-resistant CCRF-CEM cells to IC50 for human CCRF-CEM cells; assay type: functional
Procedure, shortened: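 Ratio of alamarBlue IC50 values, determined in the CCRF-CEM/VBL vinblastine-resistant subline and in the parental CCRF-CEM line.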

[2] = Cytotoxicity against human H1299 cells after 72 hrs by AlamarBlue assay; assay type: functional, cell-based; details: NCI-H1299, 72 h
Procedure, shortened: (§1)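 Growth inhibition read by alamarBlue. After reagent addition, plates were held 6 h at 37 °C and absorbance read at 570 and 600 nm. IC50 was derived from dose-response curves over 6 or 7 drug concentrations by the median-effect method. Values are mean and STDEV of three to six independent experiments.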

PC-3 = test: Cytotoxicity against human PC3 cells after 72 hrs by AlamarBlue assay; assay type: functional, cell-based; details: PC-3, 72 h; procedure, shortened: as §1
[3] = Cytotoxicity against human H460 cells after 72 hrs by AlamarBlue assay; assay type: functional, cell-based; details: NCI-H460, 72 h; procedure, shortened: as §1
CCRF-CEM [4] = test: Cytotoxicity against human vinblastine-resistant CCRF-CEM cells after 72 hrs by AlamarBlue assay; assay type: functional, cell-based; procedure, shortened: as §1
HCT-116 = test: Cytotoxicity against human HCT116 cells after 72 hrs by AlamarBlue assay; assay type: functional, cell-based; details: HCT-116, 72 h; procedure, shortened: as §1
CCRF-CEM [5] = test: Cytotoxicity against human CCRF-CEM cells after 72 hrs by AlamarBlue assay; assay type: functional, cell-based; procedure, shortened: as §1
[6] = Induction of DNA cross-linking activity in pEGFP-N1 DNA (unknown origin) at 20 uM after 2 hrs by alkaline agarose gel shift assay
Procedure, shortened: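 pEGFP-N1 plasmid DNA incubated with compound at 1, 10 or 20 µM in binding buffer (30 mM NaCl/10 mM sodium phosphate pH 7.4, 10 mM EDTA) for 2 h at 37 °C. DNA then linearized with BamHI for 6 h, ethanol-precipitated and run on alkaline agarose gel. Cross-linked double-stranded DNA was scored against single-stranded DNA. Melphalan (1 and 10 µM) was the positive control.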

NCI-H460 [7] = test: Induction of apoptosis in human H460 cells assessed as necrotic cells at 2 uM after 24 hrs using Annexin V/propidium iodide staining by flow cytometry (reference value: 0.6%); assay type: functional
NCI-H460 [8] = test: Induction of apoptosis in human H460 cells assessed as early apoptotic cells at 2 uM after 72 hrs using Annexin V/propidium iodide staining by flow cytometry (reference value: 2%); assay type: functional
NCI-H460 [9] = test: Induction of apoptosis in human H460 cells assessed as early apoptotic cells at 2 uM after 48 hrs using Annexin V/propidium iodide staining by flow cytometry (reference value: 2%); assay type: functional
[10] = Cell cycle arrest in human H460 cells assessed as accumulation at sub-G1 phase at 2 uM after 24 hrs using propidium iodide staining by flow cytometry; assay type: functional, cell-based; details: NCI-H460
Procedure, shortened: (§2)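 H460 cells exposed to 0.25, 0.5, 1 or 2 µM for 24 h, then stained with […] propidium iodide in PBS with 0.1 mg/mL RNase A and 1% Triton X-100. DNA content and phase distribution read by flow cytometry. Values are the mean of 3 independent experiments.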

[11] = Cell cycle arrest in human H460 cells assessed as accumulation at G1 phase after 24 hrs using propidium iodide staining by flow cytometry; assay type: functional, cell-based; details: NCI-H460; procedure, shortened: as §2
NCI-H460 [12] = test: Induction of apoptosis in human H460 cells assessed as late apoptotic cells at 2 uM after 24 hrs using Annexin V/propidium iodide staining by flow cytometry (reference value: 7%); assay type: functional
NCI-H460 [13] = test: Induction of apoptosis in human H460 cells assessed as necrotic cells at 2 uM after 48 hrs using Annexin V/propidium iodide staining by flow cytometry (reference value: 0.6%); assay type: functional
NCI-H460 [14] = test: Induction of apoptosis in human H460 cells assessed as necrotic cells at 2 uM after 72 hrs using Annexin V/propidium iodide staining by flow cytometry (reference value: 0.6%); assay type: functional
NCI-H460 [15] = test: Induction of apoptosis in human H460 cells assessed as late apoptotic cells at 2 uM after 72 hrs using Annexin V/propidium iodide staining by flow cytometry (reference value: 7%); assay type: functional
[16] = Cell cycle arrest in human H460 cells assessed as accumulation at G2/M phase after 24 hrs using propidium iodide staining by flow cytometry; assay type: functional, cell-based; details: NCI-H460; procedure, shortened: as §2
NCI-H460 [17] = test: Induction of apoptosis in human H460 cells assessed as late apoptotic cells at 2 uM after 48 hrs using Annexin V/propidium iodide staining by flow cytometry (reference value: 7%); assay type: functional
NCI-H460 [18] = test: Induction of apoptosis in human H460 cells assessed as early apoptotic cells at 2 uM after 24 hrs using Annexin V/propidium iodide staining by flow cytometry (reference value: 2%); assay type: functional

SMILES	Ratio IC50 (CCRF-CEM [1])	IC50 [2]	IC50 (PC-3)	IC50 [3]	IC50 (CCRF-CEM [4])	IC50 (HCT-116)	IC50 (CCRF-CEM [5])	Activity [6]	Activity (NCI-H460 [7])	Activity (NCI-H460 [8])	Activity (NCI-H460 [9])	Activity [10]	Activity [11]	Activity (NCI-H460 [12])	Activity (NCI-H460 [13])	Activity (NCI-H460 [14])	Activity (NCI-H460 [15])	Activity [16]	Activity (NCI-H460 [17])	Activity (NCI-H460 [18])
Cc1cc(Nc2ccccc2)c2cc(NC(=O)Nc3ccc(N(CCCl)CCCl)cc3)ccc2n1	26.15	1730 nM	1490 nM	1370 nM	11500 nM	830 nM	440 nM	–	–	–	–	–	–	–	–	–	–	–	–	–
C#Cc1cccc(Nc2cc(C)nc3ccc(NC(=O)Nc4ccc(N(CCCl)CCCl)cc4)cc23)c1	9.55	1130 nM	1170 nM	700 nM	4490 nM	590 nM	470 nM	–	–	–	–	–	–	–	–	–	–	–	–	–
Cc1cc(Nc2cccc(C(F)(F)F)c2)c2cc(NC(=O)Nc3ccc(N(CCCl)CCCl)cc3)ccc2n1	10.1	1480 nM	1420 nM	850 nM	5960 nM	620 nM	590 nM	–	–	–	–	–	–	–	–	–	–	–	–	–
CNc1cc(C)nc2ccc(NC(=O)Nc3ccc(N(CCCl)CCCl)cc3)cc12	>256	5400 nM	2510 nM	9370 nM	> 100000 nM	1280 nM	390 nM	–	–	–	–	–	–	–	–	–	–	–	–	–
Cc1cc(Nc2ccc(Br)cc2)c2cc(NC(=O)Nc3ccc(N(CCCl)CCCl)cc3)ccc2n1	18.33	1350 nM	1750 nM	910 nM	9530 nM	800 nM	520 nM	–	–	–	–	–	–	–	–	–	–	–	–	–
COc1cc(Nc2cc(C)nc3ccc(NC(=O)Nc4ccc(N(CCCl)CCCl)cc4)cc23)cc(OC)c1OC	>125	2540 nM	3460 nM	3740 nM	> 100000 nM	1810 nM	800 nM	–	–	–	–	–	–	–	–	–	–	–	–	–
CC[C@]1(O)C[C@@H]2CN(CCc3c([nH]c4ccccc34)[C@@](C(=O)OC)(c3cc4c(cc3OC)N(C)[C@H]3[C@@](O)(C(=O)OC)[C@H](OC(C)=O)[C@]5(CC)C=CCN6CC[C@]43[C@@H]65)C2)C1 [VINBLASTINE]	300	–	–	–	870 nM	–	2.9 nM	–	–	–	–	–	–	–	–	–	–	–	–	–
Cc1cc(Nc2ccc(Cl)cc2)c2cc(NC(=O)Nc3ccc(N(CCCl)CCCl)cc3)ccc2n1	11.21	1310 nM	1360 nM	840 nM	8180 nM	770 nM	730 nM	–	–	–	–	–	–	–	–	–	–	–	–	–
COc1cccc(Nc2cc(-c3ccccc3)nc3ccc(NC(=O)Nc4ccc(N(CCCl)CCCl)cc4)cc23)c1	3.43	2130 nM	2210 nM	1890 nM	2710 nM	1350 nM	790 nM	–	–	–	–	–	–	–	–	–	–	–	–	–
Cc1cc(Nc2cccc(Cl)c2)c2cc(NC(=O)Nc3ccc(N(CCCl)CCCl)cc3)ccc2n1	12.81	880 nM	1270 nM	1030 nM	7560 nM	560 nM	590 nM	–	–	–	–	–	–	–	–	–	–	–	–	–
Cc1cccc(Nc2cc(-c3ccccc3)nc3ccc(NC(=O)Nc4ccc(N(CCCl)CCCl)cc4)cc23)c1	2.25	1420 nM	1230 nM	2090 nM	4150 nM	1800 nM	1840 nM	–	–	–	–	–	–	–	–	–	–	–	–	–
Cc1cc(Nc2ccc(F)cc2)c2cc(NC(=O)Nc3ccc(N(CCCl)CCCl)cc3)ccc2n1	26.19	2370 nM	7160 nM	1010 nM	11000 nM	1060 nM	420 nM	–	–	–	–	–	–	–	–	–	–	–	–	–
Cc1cccc(Nc2cc(C)nc3ccc(NC(=O)Nc4ccc(N(CCCl)CCCl)cc4)cc23)c1	15	1050 nM	1290 nM	920 nM	5850 nM	490 nM	390 nM	Active	–	–	–	–	–	–	–	–	–	–	–	–
COc1cccc(Nc2cc(C)nc3ccc(NC(=O)Nc4ccc(N(CCCl)CCCl)cc4)cc23)c1	15.07	1320 nM	2380 nM	1830 nM	4220 nM	620 nM	280 nM	Active	–	–	–	–	–	–	–	–	–	–	–	–
Cc1cc(Nc2cccc(F)c2)c2cc(NC(=O)Nc3ccc(N(CCCl)CCCl)cc3)ccc2n1	13.68	1090 nM	1490 nM	860 nM	9580 nM	740 nM	700 nM	–	–	–	–	–	–	–	–	–	–	–	–	–
Cc1cc(Nc2ccc(F)c(Br)c2)c2cc(NC(=O)Nc3ccc(N(CCCl)CCCl)cc3)ccc2n1	25.45	1280 nM	1320 nM	820 nM	10200 nM	630 nM	400 nM	–	–	–	–	–	–	–	–	–	–	–	–	–
Cc1cc(Nc2ccc(F)c(Cl)c2)c2cc(NC(=O)Nc3ccc(N(CCCl)CCCl)cc3)ccc2n1	18.2	1070 nM	1780 nM	1400 nM	9830 nM	830 nM	540 nM	–	–	–	–	–	–	–	–	–	–	–	–	–
O=C(Nc1ccc(N(CCCl)CCCl)cc1)Nc1ccc2nc(-c3ccccc3)cc(Nc3ccc(F)c(Cl)c3)c2c1	2.59	5390 nM	8860 nM	7810 nM	7070 nM	3580 nM	2720 nM	–	–	–	–	–	–	–	–	–	–	–	–	–
O=C(Nc1ccc(N(CCCl)CCCl)cc1)Nc1ccc2nc(-c3ccccc3)cc(Nc3cccc(Cl)c3)c2c1	2.19	2350 nM	2130 nM	2260 nM	4550 nM	3690 nM	2070 nM	–	–	–	–	–	–	–	–	–	–	–	–	–
Cc1cc(Nc2cccc(Br)c2)c2cc(NC(=O)Nc3ccc(N(CCCl)CCCl)cc3)ccc2n1	11.28	770 nM	1410 nM	1180 nM	5190 nM	490 nM	460 nM	–	4.3%	3.7%	1.4%	Active	Dose-dependent effect	16.7%	21.8%	9.8%	65.5%	Dose-dependent effect	32.6%	3.7%

Reference: ChEMBL document CHEMBL3286279, “The synthesis and biological evaluation of new DNA-directed alkylating agents, phenyl N-mustard-4-anilinoquinoline conjugates containing a urea linker” (Eur J Med Chem, 2014)
